From PubChem
Hits are enriched below; roughly 2.5% of the tested compounds scored in any of these assays.
NR2E3 ag-1: inhibitors of NR2E3-RetCOR corepressor binding, primary screen, NR2E3 agonist project, biochemical, TR-FRET, GST-NR2E3, biotin-RetCOR; inhibition of corepressor binding, % at 4.78 µM; AID 2300, 2010; 1536-well; actives 0.12% (n = 320,000);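 active = percent inhibition above the cutoff of mean plus 3 SD of all tested compounds, set per screening campaign, cut at about 20% in these data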
Target sequence (Q9Y5X4 whole entry, looked up): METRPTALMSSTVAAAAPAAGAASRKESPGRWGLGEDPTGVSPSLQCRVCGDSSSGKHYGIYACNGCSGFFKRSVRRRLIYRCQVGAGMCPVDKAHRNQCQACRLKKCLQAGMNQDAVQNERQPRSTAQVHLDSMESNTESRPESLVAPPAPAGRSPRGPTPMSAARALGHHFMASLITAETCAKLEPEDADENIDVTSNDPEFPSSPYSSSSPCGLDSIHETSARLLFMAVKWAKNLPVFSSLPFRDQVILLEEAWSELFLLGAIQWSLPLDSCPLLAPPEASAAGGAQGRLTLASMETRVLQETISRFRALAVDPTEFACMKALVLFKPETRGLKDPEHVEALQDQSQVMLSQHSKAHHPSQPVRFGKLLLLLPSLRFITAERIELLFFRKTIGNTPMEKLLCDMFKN
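Test system – NR2E3–RetCOR corepressor complex · Quantity – NR2E3 fusion 1.35 nM · Buffer or medium – Tris pH 7.5 · Incubation – Compound–protein incubation for 5 h at 4 °C · Technique – TR-FRET, Eu(K)-anti-GST donor, streptavidin-D2 acceptor, ex 340, em 617/671 nm · Evaluation – percent inhibition of 671/617 nm emission ratio versus biotin and DMSO controls · Plate – 1536-well format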
NadD block: inhibitors of S. aureus NadD, primary screen, biochemical, colorimetric, uHTS. Nicotinate-nucleotide adenylyltransferase NadD (Staphylococcus aureus N315). purified NadD enzyme, colorimetric absorbance read-out. inhibition, % at 20 µM. actives 0.78% (n = 360,000). AID 602399, 2012; in the data active = inhibition above about 26%
GalR3 antagonist: GalR3 antagonists in HEK293 cells, primary screen, cell-based, fluorescence readout. Galanin receptor type 3 (Homo sapiens), O60755. HEK293 GalR3-CNG cAMP membrane potential fluorescence; galR3 body fused to GalR1 C-terminus. inhibition, % at 3 µM. actives 0.44% (n = 360,000);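 active = inhibition above the screen-wide average plus 3 SD, cut at about 13% in these data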;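 note: forskolin and galanin both at EC90 stimulate the cells; cAMP rise reported by CNG channel membrane potential dye signal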
Target sequence (O60755 1-299 limits assumed): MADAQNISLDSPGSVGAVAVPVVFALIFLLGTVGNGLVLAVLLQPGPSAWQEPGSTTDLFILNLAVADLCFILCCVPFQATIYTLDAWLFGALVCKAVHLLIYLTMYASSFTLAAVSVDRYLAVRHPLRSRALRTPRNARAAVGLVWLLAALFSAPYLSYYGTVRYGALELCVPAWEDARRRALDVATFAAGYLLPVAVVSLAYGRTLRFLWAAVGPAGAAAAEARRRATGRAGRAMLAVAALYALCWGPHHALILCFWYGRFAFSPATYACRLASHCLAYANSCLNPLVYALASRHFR
bovine MsrA act: bovine MsrA enzyme activators, primary screen, biochemical, absorbance, HTS; AID 602163, 2012; purified bovine MsrA, absorbance read-out; activation, % at 10.6 µM; actives 0.3% (n = 360,000); Methionine sulfoxide reductase A (Bos taurus); in the data active = activation above about 7.5%
NR2E3 ag-2: NR2E3 agonists in two-hybrid cells, primary screen, cell-based, luminescence, CHO-S, Gal4-NCOR/VP16-NR2E3 | luciferase | actives 0.35% (n = 360,000) | AID 602229, 2012 | inhibition of corepressor binding, % at 3.98 µM;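 active = inhibition above the mean of all tested compounds plus 3 SD, cut at about 70% in these data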;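 note: higher means lower luciferase signal from less NR2E3 corepressor binding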
MsrA inh: bovine MsrA enzyme inhibitors, primary screen, biochemical, absorbance, HTS; purified bovine MsrA, absorbance read-out; actives 0.75% (n = 360,000); AID 651718, 2012; inhibition, % at 15.5 µM; in the data active = inhibition above about 4.5%
NR2E3 ag confirm-1: NR2E3 agonists, confirmation, biochemical, TR-FRET; shares compounds with NR2E3 ag-1; cell-free NR2E3 corepressor release, 5 h; activation (reported as inhibition), % at 3.98 µM; actives 39% (n = 360); AID 2379, 2010; in the data active = activation above about 20%
PPARg-NCOR2 ag: agonists of PPARg-NCOR2 corepressor interaction, counter-screen for NR2E3 agonist project, biochemical, TR-FRET; shares compounds with NR2E3 ag-1; actives 45% (n = 360); inhibition, % at 3.98 µM; AID 504787, 2011; TR-FRET PPARg-NCOR2 coregulator interaction; in the data active = inhibition above about 20%
MsrA act confirm: bovine MsrA activators, retest, confirmation, biochemical, absorbance, HTS. purified bovine MsrA, absorbance read-out. activation, % at 10.6 µM. actives 12% (n = 1,000). shares compounds with bovine MsrA act. AID 602270, 2012; in the data active = activation above about 4%;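 note: enzyme coupled to thioredoxin and thioredoxin reductase with NADPH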
NR2E3 ag confirm-2: NR2E3 agonist confirmation in cells, cell-based, luminescence, CHO-S two-hybrid; shares compounds with NR2E3 ag-2; CHO-S mammalian two-hybrid NR2E3-NCOR, luciferase luminescence; inhibition, % at 3.98 µM; actives 51% (n = 2,300); AID 624378, 2012;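 active = average inhibition above a cutoff equal to the mean inhibition of all tested compounds plus one SD, cut at about 70% in these data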
VP16 counter: GAL4-VP16 reporter modulators, confirmation, counter-screen for NR2E3 agonist project, cell-based, luminescence, CHO-S, high throughput; CHO-S GAL4-VP16 luciferase reporter; shares compounds with NR2E3 ag-2; actives 29% (n = 2,300); inhibition, % at 3.98 µM;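 active = mean inhibition above a cutoff equal to the average over all tested compounds plus one standard deviation, cut at about 70% in these data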;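 note: luciferase from a UAS reporter driven by GAL4-VP16 transactivation; higher means less reporter light so more repression of VP16 activity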
Each line names hits and unclear results; the compound was inactive in the other large screens (follow-up assays come after a bar, where shown).

CC1OC(OC2C(O)CC(OC3C(O)CC(OC4CCC5(C)C(CCC6C5CCC5(C)C(C7=CC(=O)OC7)C(O)CC65O)C4)OC3C)OC2C)CC(O)C1O (centres undefined)	none (no result: NR2E3 ag-1)
O=C(O)c1ccc(N=Cc2c(O)[nH]c(=O)[nH]c2=O)cc1	MsrA inh 4.6
c1cnc(N2CCNCC2)nc1	none (no result: GalR3 antagonist)
CSc1ccc(CN2CCN(c3ccccc3C)CC2)cc1	none
C/C=C(\C)C(=O)N[C@@H](c1ccccc1)[C@@H](O)C(=O)O[C@H]1C[C@@]2(O)[C@@H](OC(=O)c3ccccc3)C3[C@](C)(C(=O)[C@H](OC(C)=O)C(=C1C)C2(C)C)[C@H](O)C[C@H]1OC[C@@]31OC(C)=O (some centres undefined)	bovine MsrA act 10 | MsrA act confirm inactive
Cn1ncnc2c(=O)n(C)c(=O)nc1-2	NR2E3 ag-1 32, bovine MsrA act 14, NR2E3 ag-2 104 (no result: GalR3 antagonist, MsrA inh) | NR2E3 ag confirm-1 36 | PPARg-NCOR2 ag 66 | MsrA act confirm 12 | NR2E3 ag confirm-2 98 | VP16 counter 97
C#CC[N+]1(C)[C@@H]2CC(OC(=O)C(CO)c3ccccc3)C[C@H]1C(O)C2 (some centres undefined)	none
O=c1c2ccccc2[nH]c(=S)n1-c1ccc(Br)cc1	NR2E3 ag-1 36 | NR2E3 ag confirm-1 inactive | PPARg-NCOR2 ag inactive
Cc1cc2c(C(C)C)c(O)c(O)c(C=O)c2c(O)c1-c1c(C)cc2c(C(C)C)c(O)c(O)c(C=O)c2c1O	NadD block 50 (no result: NR2E3 ag-1, GalR3 antagonist)
Cc1cccc(N2C(=O)NC(=O)/C(=C\c3cc(C)n(-c4sc5c(c4C#N)CCCC5)c3C)C2=O)c1C	NadD block 29
Cn1c(=O)oc(=O)c2ccccc21	none (no result: NR2E3 ag-1)
COC(=O)C1=C(c2cccc(OC)c2OC)C[C@@H]2CC[C@H]1N2C(=O)N1CCCCC1	none
COC(=O)C[C@]1(C(=O)OC)CN(C#N)N(c2ccc(Cl)cc2)C12c1ccccc1-c1ccccc12	NR2E3 ag-2 89 | NR2E3 ag confirm-2 80 | VP16 counter inactive
N#CC1c2ccccc2-n2nncc2CN1Cc1cc(Cl)cc(Cl)c1 (centres undefined)	NR2E3 ag-2 88 (no result: NR2E3 ag-1) | NR2E3 ag confirm-2 79 | VP16 counter 71
COC(=O)C1=C(c2ccc(F)cc2OCc2ccccc2)C[C@@H]2CC[C@H]1N2C(=O)NCc1ccccc1	none
Cc1ccnc(-n2c(-c3ccccc3)nc3ccccc3c2=O)c1	none
CC(=O)OC1CC(OC2C(O)CC(OC3C(O)CC(OC4CCC5(C)C(CCC6C5CCC5(C)C(C7=CC(=O)OC7)C(O)CC65O)C4)OC3C)OC2C)OC(C)C1OC1OC(CO)C(O)C(O)C1O (centres undefined)	GalR3 antagonist 34 (no result: NR2E3 ag-1)
COP(=O)(/C=C(\Cl)c1ccccc1)/C=C(\Cl)c1ccccc1	none
CN(C)C(=S)SSC(=S)N(C)C	NR2E3 ag-2 95 (no result: GalR3 antagonist) | NR2E3 ag confirm-2 inactive | VP16 counter inactive
O=[N+]([O-])c1ccc(N2CCOCC2)c2c1no[n+]2[O-]	none (no result: NR2E3 ag-1) | NR2E3 ag confirm-2 inactive | VP16 counter inactive
CN1C2CCC1/C(=C/c1ccccn1)C(=O)/C2=C\c1ccccn1	NR2E3 ag-2 88 | NR2E3 ag confirm-2 100 | VP16 counter inactive
O=S(=O)(c1ccccc1)N1CN2CCN(C2)C1	none
O=c1[nH]c(=S)n(Cc2ccc(F)cc2)c(O)c1C=NCCCn1ccnc1	MsrA inh 4.5
CC(=O)[C@H]1CCC2C3CC[C@H]4C[C@@H](O)CC[C@]4(C)C3CC[C@@]21C (some centres undefined)	none (no result: NR2E3 ag-1)
O=C(O)c1cccc2c1NC(c1cccc([N+](=O)[O-])c1)C1CC(Sc3ccccc3[N+](=O)[O-])C(Cl)C21 (centres undefined)	NadD block 60 (no result: NR2E3 ag-1)
OCC[n+]1c2ccccc2nc2ccc(N3CCOCC3)cc21	bovine MsrA act 21, MsrA inh 5.8 | MsrA act confirm 10
O=S1(=O)N(CCN2CC=C(c3c[nH]c4cc(F)ccc34)CC2)c2cccc3c2N1CCC3	bovine MsrA act 7.8 | MsrA act confirm inactive
O=c1[nH]c(=S)n(C2CC2)c(O)c1C=NCCN1CCOCC1	none
CN1CCCN(C(=O)COc2ccc(F)cc2F)CC1	none
COc1ccc(N2C(=O)/C(=C/c3ccc(OC)c(OC)c3)C(=O)NC2=S)cc1	none (no result: NR2E3 ag-1)
CC1=C(O)C(=O)C=C2C1=CC=C1C2(C)CCC2(C)C3CC(C)(C(=O)O)CCC3(C)CCC12C (centres undefined)	NadD block 47, NR2E3 ag-2 99 (no result: NR2E3 ag-1) | NR2E3 ag confirm-2 95 | VP16 counter 77
COc1cc(C2c3cc4c(cc3CC3COC(=O)C32)OCO4)cc(OC)c1O (centres undefined)	none (no result: NR2E3 ag-1)
CCC(=O)[C@@H](C)[C@@H](O)[C@H](C)C[C@@H](C)C1OC(=O)C[C@@]2(O)CC=C(C)C(O2)C(C)=CCCC[C@H](O[C@H]2C[C@@H](OC(N)=O)[C@H](O)[C@@H](C)O2)C=C[C@H](C)C[C@H]1C (some centres undefined)	NR2E3 ag-2 93 (no result: NR2E3 ag-1, GalR3 antagonist, MsrA inh) | NR2E3 ag confirm-2 98 | VP16 counter 84
CCCCCn1c(=O)c(C(=O)NCc2ccccc2Cl)c(O)c2ccccc21	none
